Source: ChEMBL document CHEMBL2057104, “Identification of myricetin and scutellarein as novel chemical inhibitors of the SARS coronavirus helicase, nsP13” (Bioorg Med Chem Lett, 2012)
Calls of active or inactive are those of the source.

Columns and labels:
Hepacivirus hominis [1] = assay: Inhibition of HCV NS3 helicase ATP hydrolysis activity overexpressed in Escherichia coli BL21(DE3) assessed as inhibition of inorganic phosphate release by AM/MG-based colometric analysis in the presence of M13 ssDNA
Hepacivirus hominis [2] = assay: Inhibition of HCV NS3 helicase overexpressed in Escherichia coli BL21(DE3) assessed as inhibition of DNA unwinding activity at 10 uM by FRET assay
[3] = system: Severe acute respiratory syndrome-related coronavirus; assay: Inhibition of SARS coronavirus nsP13 helicase activity expressed in Escherichia coli Rosetta assessed inhibition of DNA unwinding activity at 10 uM by FRET assay
Summary of the method: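 FRET dsDNA-unwinding assay using fluorescein/TAMRA-labelled duplex. When nsP13 unwinds the duplex, fluorescein emission is unquenched. Compound was added to the unwinding reaction at 10 µM, and fluorescence was read at 535 nm.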

Measured: inhibition

C[C@H]1C(=O)CC[C@@H]2[C@]1(C)CC[C@H]1[C@@]2(C)CC[C@@]2(C)[C@@H]3CC(C)(C)CC[C@]3(C)CC[C@]12C
inactive: all assays above

COc1c2c(cc3oc(C)cc(=O)c13)OC(C(C)(C)O[C@H]1O[C@@H](CO)[C@H](O)[C@@H](O)[C@@H]1O)C2 (some centres not stated)
inactive: all assays above

Cc1cc(=O)c2c(O)c3c(cc2o1)OC(C)(C)[C@@H](O)C3
inactive: all assays above

COc1ccc([C@@H]2CC(=O)c3c(O)cc(O)cc3O2)cc1O[C@@H]1O[C@H](CO[C@@H]2O[C@@H](C)[C@H](O)[C@@H](O)[C@H]2O)[C@@H](O)[C@H](O)[C@H]1O
inactive: all assays above

COc1ccc(-c2oc3c(CC=C(C)C)c(O)cc(O)c3c(=O)c2O)cc1
inactive: all assays above

COc1ccc(-c2cc(=O)c3c(O)cc(O[C@H]4O[C@@H](CO)[C@H](O)[C@@H](O)[C@@H]4O)cc3o2)cc1O
inactive: all assays above

CC1(C)CC[C@]2(C(=O)O)CC[C@]3(C)C(=CC[C@@H]4[C@@]5(C)CC[C@H](O)C(C)(C)[C@@H]5CC[C@]43C)[C@@H]2C1
inactive: all assays above

O=c1c(O[C@@H]2O[C@H](CO)[C@H](O)[C@H](O)[C@H]2O)c(-c2ccc(O)c(O)c2)oc2cc(O)cc(O)c12
inactive: all assays above

COc1ccc(/C=C/C(=O)O[C@H]2[C@@H]3C=CO[C@@H](O[C@@H]4O[C@H](CO)[C@@H](O)[C@H](O)[C@H]4O)[C@@H]3[C@@]3(CO)O[C@@H]23)cc1O
inactive: all assays above

O=c1cc(-c2ccccc2)oc2cc(O)cc(O)c12
inactive: all assays above

CC1(C)CC[C@]2(C(=O)O)CC=C3[C@]4(C)CC[C@H]5C(C)(C)[C@@H](O)CC[C@]5(C)[C@H]4CC[C@@]3(C)[C@@H]2C1
inactive: all assays above

O=c1c(-c2ccc(O)cc2)coc2cc(O[C@@H]3O[C@H](CO)[C@@H](O)[C@H](O)[C@H]3O)ccc12
inactive: all assays above

C=C(C)[C@@H](C)CC[C@@H](C)[C@H]1CC[C@@]2(C)[C@@H]3CC[C@H]4C(C)(C)C(=O)CC[C@]4(C)C3=CC[C@]12C
inactive: all assays above

CC(C)=CCC[C@](C)(O[C@@H]1O[C@H](CO[C@@H]2O[C@H](CO)[C@@H](O)[C@H](O)[C@H]2O)[C@@H](O)[C@H](O)[C@H]1O)[C@H]1CC[C@]2(C)[C@@H]1[C@H](O)C[C@@H]1[C@@]3(C)CC[C@H](O[C@@H]4O[C@H](CO)[C@@H](O)[C@H](O)[C@H]4O)C(C)(C)[C@@H]3CC[C@]12C
inactive: all assays above

C=C1CC[C@@H]2[C@H]([C@H]3[C@H]1CC[C@]3(C)O)C2(C)C
inactive: all assays above

C=C1CC[C@@H]2[C@](C)(CCC[C@]2(C)C(=O)O)[C@H]1CCc1ccoc1
inactive: all assays above

O=c1cc(-c2ccccc2)oc2cc(O)c(O)c(O)c12
inactive: all assays above

O=C(/C=C/c1ccccc1)NCCCCNC(=O)c1ccccc1
inactive: all assays above

COc1cc(/C=C/C(=O)CC(=O)/C=C/c2ccc(O)c(OC)c2)ccc1O
inactive: all assays above

COc1c(O)cc2oc3cc(O)c4c(c3c(=O)c2c1CC=C(C)C)OC(C)(C)CC4
inactive: all assays above

O=C(/C=C/c1ccccc1)NCCCCNC(=O)Cc1ccc(O)cc1
inactive: all assays above

COc1ccc(C(=O)O[C@H]2[C@@H]3C=CO[C@@H](O[C@@H]4O[C@H](CO)[C@@H](O)[C@H](O)[C@H]4O)[C@@H]3[C@@]3(CO)O[C@@H]23)cc1OC
inactive: all assays above

COc1c2c(cc3oc(C)cc(=O)c13)OC(C(C)(C)O)C2 (configuration not stated)
inactive: all assays above

O=c1c(O)c(-c2ccc(O)cc2)oc2cc(O)cc(O)c12
inactive: all assays above

O=c1c(-c2ccc(O[C@@H]3O[C@H](CO)[C@@H](O)[C@H](O)[C@H]3O)cc2)coc2cc(O)cc(O)c12
inactive: all assays above

CC(C)=CCc1c(O)c(CC=C(C)C)c2oc3c(O)cccc3c(=O)c2c1O
inactive: all assays above

O=c1c(O)c(-c2ccccc2)oc2cc(O)cc(O)c12
inactive: all assays above

O=C(O)c1cc(O)c(O)c(O)c1
inactive: all assays above

CC(C)=CCOc1c2occc2cc2ccc(=O)oc12
inactive: all assays above

C/C=C(/C)C(=O)O[C@H]1Cc2c(cc3oc(C)cc(=O)c3c2O)OC1(C)C
inactive: all assays above

O=C(/C=C/c1ccccc1)NCCCCNC(=O)c1ccc(O)cc1
inactive: all assays above

C[C@H]1[C@H](C)CC[C@]2(C)CC[C@]3(C)C(=CC[C@@H]4[C@@]5(C)CC[C@H](O)C(C)(C)[C@@H]5CC[C@]43C)[C@H]12
inactive: all assays above

COc1ccc(C(=O)O[C@H]2[C@@H]3C=CO[C@@H](O[C@@H]4O[C@H](CO)[C@@H](O)[C@H](O)[C@H]4O)[C@@H]3[C@@]3(CO)O[C@@H]23)cc1O
inactive: all assays above

CC[C@H](CC[C@@H](C)[C@H]1CC[C@H]2[C@@H]3CC=C4C[C@@H](O[C@@H]5O[C@H](CO)[C@@H](O)[C@H](O)[C@H]5O)CC[C@]4(C)[C@H]3CC[C@]12C)C(C)C
inactive: all assays above

C[C@H]1[C@H](C)CC[C@]2(C(=O)O)CC[C@]3(C)C(=CC[C@@H]4[C@@]5(C)CC[C@H](O)C(C)(C)[C@@H]5CC[C@]43C)[C@H]12
inactive: all assays above

C=C(C)C(C)CC[C@@H](C)[C@H]1CC[C@@]2(C)[C@@H]3CC[C@H]4C(C)(C)C(=O)CC[C@]4(C)C3=CC[C@]12C (some centres not stated)
inactive: all assays above

CC(C)=CCC[C@](C)(O[C@@H]1O[C@H](CO[C@@H]2O[C@H](CO)[C@@H](O)[C@H](O)[C@H]2O)[C@@H](O)[C@H](O)[C@H]1O)[C@H]1CC[C@]2(C)[C@@H]1[C@H](O)C[C@@H]1[C@@]3(C)CC[C@H](O[C@@H]4O[C@H](CO)[C@@H](O)[C@H](O)[C@H]4O[C@@H]4O[C@H](CO)[C@@H](O)[C@H](O)[C@H]4O)C(C)(C)[C@@H]3CC[C@]12C
inactive: all assays above

COc1ccc(-c2oc3c(CC=C(C)C)c(O[C@@H]4O[C@H](CO)[C@@H](O)[C@H](O)[C@H]4O)cc(O)c3c(=O)c2O[C@@H]2O[C@@H](C)[C@H](O)[C@@H](O)[C@H]2O)cc1
inactive: all assays above

C[C@H]1[C@@H](O)CC[C@@H]2[C@]1(C)CC[C@H]1[C@@]2(C)CC[C@@]2(C)[C@@H]3CC(C)(C)CC[C@]3(C)CC[C@]12C
inactive: all assays above

C=C[C@]1(C)CC[C@@]2(C)C3=CCC[C@](C)(CO)[C@@H]3CC[C@@H]2C1
inactive: all assays above

C[C@@H]1O[C@@H](O[C@H]2[C@H](Oc3cc(O)c4c(c3)O[C@H](c3ccc(O)cc3)CC4=O)O[C@H](CO)[C@@H](O)[C@@H]2O)[C@H](O)[C@H](O)[C@H]1O
inactive: all assays above

C/C=C(/C)C(=O)O[C@H]1Cc2c(cc3oc(CO)cc(=O)c3c2O)OC1(C)C
inactive: all assays above

C=C(C)C(C)(C)CC[C@@H](C)[C@H]1CC[C@@]2(C)[C@@H]3CC[C@H]4C(C)(C)C(=O)CC[C@]4(C)C3=CC[C@]12C
inactive: all assays above

CC[C@H](/C=C/[C@@H](C)[C@H]1CC[C@H]2[C@@H]3CC=C4C[C@@H](O)CC[C@]4(C)[C@H]3CC[C@]12C)C(C)C
inactive: all assays above
